Results reported in ChEMBL document CHEMBL5058577, “EUbOPEN Chemogenomics Library 2 (Multiplex)” (2022).

Test system: U2OS
Assay: Multiplex assay against U2OS
Format: toxicity, cell-based
Conditions: human
How it was run: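 Tubulin, mitochondrial-mass and membrane-permeability phenotypes are per cents of healthy-nucleus cells. Cells were gated by CellPathfinder machine learning into Hoechst high-intensity objects or normal cells, normal cells into healthy, pyknosed or fragmented nuclei, and pyknosed cells into mitotic or apoptotic. Before that, live cells stained at seeding with Hoechst33342, BioTracker Green Microtubule Cytoskeleton Dye, MitoTracker Red and Annexin V Alexa Fluor 680 were imaged on a CQ1 microscope at 37°C and 5% CO2 after compound addition.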

[1] = 12 h, 1 µM, compound concentration 1 uM, replicate 1
[2] = 12 h, 1 µM, compound concentration 1 uM, replicate 2
[3] = 12 h, 10 µM, compound concentration 10 uM, replicate 1
[4] = 12 h, 10 µM, compound concentration 10 uM, replicate 2
[5] = 24 h, 1 µM, compound concentration 1 uM, replicate 1
[6] = 24 h, 1 µM, compound concentration 1 uM, replicate 2
[7] = 24 h, 10 µM, compound concentration 10 uM, replicate 1
[8] = 24 h, 10 µM, compound concentration 10 uM, replicate 2
[9] = 48 h, 1 µM, compound concentration 1 uM, replicate 1
[10] = 48 h, 1 µM, compound concentration 1 uM, replicate 2
[11] = 48 h, 10 µM, compound concentration 10 uM, replicate 1
[12] = 48 h, 10 µM, compound concentration 10 uM, replicate 2

## O=C(O)CCC/C=C\CC1C(O)CC(O)C1/C=C/C(O)COc1cccc(Cl)c1 (centres undefined) [CLOPROSTENOL]
[1]
  Population Apoptotic (%): 77%
  Population Fragmented Nuclei (%): 30%
  Population Healthy Nuclei (%): 60%
  Population Hoechst High Intensity Objects (%): 3%
  Population Membrane Permeable-Phenotype (%): 2%
  Population Mitochondria Different-Phenotype (%): 0%
  Population Mitotic Cells (%): 22%
  Population Normal (%): 96%
  Population Pyknosed Nuclei (%): 9%
  Population Tubulin-Different-Phenotype (%): 1%
  Total Cell Count: 201
[2]
  Population Apoptotic (%): 75%
  Population Fragmented Nuclei (%): 11%
  Population Healthy Nuclei (%): 82%
  Population Hoechst High Intensity Objects (%): 0%
  Population Membrane Permeable-Phenotype (%): 6%
  Population Mitochondria Different-Phenotype (%): 3%
  Population Mitotic Cells (%): 25%
  Population Normal (%): 100%
  Population Pyknosed Nuclei (%): 6%
  Population Tubulin-Different-Phenotype (%): 2%
  Total Cell Count: 129
[3]
  Population Apoptotic (%): 92%
  Population Fragmented Nuclei (%): 28%
  Population Healthy Nuclei (%): 60%
  Population Hoechst High Intensity Objects (%): 2%
  Population Membrane Permeable-Phenotype (%): 8%
  Population Mitochondria Different-Phenotype (%): 1%
  Population Mitotic Cells (%): 7%
  Population Normal (%): 97%
  Population Pyknosed Nuclei (%): 10%
  Population Tubulin-Different-Phenotype (%): 3%
  Total Cell Count: 272
[4]
  Population Apoptotic (%): 45%
  Population Fragmented Nuclei (%): 9%
  Population Healthy Nuclei (%): 81%
  Population Hoechst High Intensity Objects (%): 0%
  Population Membrane Permeable-Phenotype (%): 9%
  Population Mitochondria Different-Phenotype (%): 6%
  Population Mitotic Cells (%): 54%
  Population Normal (%): 100%
  Population Pyknosed Nuclei (%): 8%
  Total Cell Count: 131
[5]
  Population Apoptotic (%): 81%
  Population Fragmented Nuclei (%): 24%
  Population Healthy Nuclei (%): 63%
  Population Hoechst High Intensity Objects (%): 1%
  Population Membrane Permeable-Phenotype (%): 4%
  Population Mitochondria Different-Phenotype (%): 2%
  Population Mitotic Cells (%): 18%
  Population Normal (%): 98%
  Population Pyknosed Nuclei (%): 11%
  Population Tubulin-Different-Phenotype (%): 2%
  Total Cell Count: 237
[6]
  Population Apoptotic (%): 75%
  Population Fragmented Nuclei (%): 15%
  Population Healthy Nuclei (%): 77%
  Population Hoechst High Intensity Objects (%): 0%
  Population Membrane Permeable-Phenotype (%): 6%
  Population Mitotic Cells (%): 25%
  Population Normal (%): 100%
  Population Pyknosed Nuclei (%): 7%
  Population Tubulin-Different-Phenotype (%): 4%
  Total Cell Count: 157
[7]
  Population Apoptotic (%): 90%
  Population Fragmented Nuclei (%): 23%
  Population Healthy Nuclei (%): 66%
  Population Hoechst High Intensity Objects (%): 2%
  Population Membrane Permeable-Phenotype (%): 7%
  Population Mitochondria Different-Phenotype (%): 2%
  Population Mitotic Cells (%): 10%
  Population Normal (%): 97%
  Population Pyknosed Nuclei (%): 10%
  Population Tubulin-Different-Phenotype (%): 3%
  Total Cell Count: 306
[8]
  Population Apoptotic (%): 70%
  Population Fragmented Nuclei (%): 11%
  Population Healthy Nuclei (%): 82%
  Population Hoechst High Intensity Objects (%): 0%
  Population Membrane Permeable-Phenotype (%): 11%
  Population Mitochondria Different-Phenotype (%): 4%
  Population Mitotic Cells (%): 30%
  Population Normal (%): 100%
  Population Pyknosed Nuclei (%): 5%
  Population Tubulin-Different-Phenotype (%): 4%
  Total Cell Count: 177
[9]
  Population Apoptotic (%): 89%
  Population Fragmented Nuclei (%): 20%
  Population Healthy Nuclei (%): 70%
  Population Hoechst High Intensity Objects (%): 1%
  Population Membrane Permeable-Phenotype (%): 2%
  Population Mitochondria Different-Phenotype (%): 1%
  Population Mitotic Cells (%): 10%
  Population Normal (%): 98%
  Population Pyknosed Nuclei (%): 8%
  Population Tubulin-Different-Phenotype (%): 0%
  Total Cell Count: 344
[10]
  Population Apoptotic (%): 81%
  Population Fragmented Nuclei (%): 11%
  Population Healthy Nuclei (%): 81%
  Population Hoechst High Intensity Objects (%): 0%
  Population Membrane Permeable-Phenotype (%): 6%
  Population Mitochondria Different-Phenotype (%): 3%
  Population Mitotic Cells (%): 18%
  Population Normal (%): 99%
  Population Pyknosed Nuclei (%): 7%
  Population Tubulin-Different-Phenotype (%): 2%
  Total Cell Count: 229
[11]
  Population Apoptotic (%): 91%
  Population Fragmented Nuclei (%): 18%
  Population Healthy Nuclei (%): 67%
  Population Hoechst High Intensity Objects (%): 3%
  Population Membrane Permeable-Phenotype (%): 6%
  Population Mitochondria Different-Phenotype (%): 1%
  Population Mitotic Cells (%): 8%
  Population Normal (%): 96%
  Population Pyknosed Nuclei (%): 14%
  Population Tubulin-Different-Phenotype (%): 4%
  Total Cell Count: 396
[12]
  Population Apoptotic (%): 84%
  Population Fragmented Nuclei (%): 12%
  Population Healthy Nuclei (%): 82%
  Population Hoechst High Intensity Objects (%): 2%
  Population Membrane Permeable-Phenotype (%): 10%
  Population Mitochondria Different-Phenotype (%): 2%
  Population Mitotic Cells (%): 15%
  Population Normal (%): 97%
  Population Pyknosed Nuclei (%): 5%
  Total Cell Count: 246
